# Test results published in PMC9079187 (ACS nano, 2021).
# Like-named read-outs stand apart in the source and are kept apart here.
# Assays:
# [1] = test system: hippocampus of middle aged humans; settings: middle aged humans of around 40 years of age; contrast agent; cited from earlier work
# [2] = Zeta potential measurement; type: physicochemical; settings: Malvern Zetasizer Nano; with NPs
# Dynamic light scattering = type: physicochemical; settings: DLS, Malvern Zetasizer Nano; DPBS pH 7.4, 0.05 mM, filtered 0.22 μm
# [3] = target: T1, mouse claudin-1 in bEnd.3 cells (Mus musculus, UniProt O88551); assay: In vitro fluorescence imaging of NP binding to bEnd.3 cells; type: cell-based
# T1 sequence (O88551 1-211): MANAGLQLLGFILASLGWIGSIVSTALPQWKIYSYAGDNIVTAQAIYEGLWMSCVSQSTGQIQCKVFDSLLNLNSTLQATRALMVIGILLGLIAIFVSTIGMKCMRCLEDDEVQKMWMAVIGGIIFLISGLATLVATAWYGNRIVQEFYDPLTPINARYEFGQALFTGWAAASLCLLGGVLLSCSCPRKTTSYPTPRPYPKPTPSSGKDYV
# Method in brief: (§1)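 bEnd.3 mouse brain endothelial cells were grown in DMEM. For mouse claudin-1, cells were treated with ethanol (50 mM) to induce expression. For human claudin-1, cells were transfected with a pCMV plasmid encoding it. Cells were then incubated with AF-647-labelled targeted NPs for 4 hrs and imaged by fluorescence. Claudin-1 induction was checked by western blot relative to β-actin.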
# [4] = Biodistribution in peripheral organs by ICP-MS; type: in vivo, mouse; settings: ICP-MS of Gd
# Method in brief: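 Male and female C57BL/6J mice, three aged 2 months and three aged 12 months, received 100 μL of 0.5 mM control or targeted Gd-oxide NPs. Transcardial perfusion with ice-cold DPBS followed at 1 hr. Heart, lung, liver, kidneys, spleen, colon and intestine were weighed and digested in HNO3 at 100 °C for 120 minutes. Samples were filtered, diluted and measured for Gd by ICP-MS.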
# human claudin-4 = target: T2, human claudin-4 (Homo sapiens, UniProt O14493); assay: Microscale thermophoresis; type: binding; settings: MST; buffer with 0.1% n-Undecyl-β-D-Maltopyranoside; 23°C; C1C2-NP fixed at 70 nM, claudin-4 0.8-28000 nM
# T2 sequence (O14493 1-209): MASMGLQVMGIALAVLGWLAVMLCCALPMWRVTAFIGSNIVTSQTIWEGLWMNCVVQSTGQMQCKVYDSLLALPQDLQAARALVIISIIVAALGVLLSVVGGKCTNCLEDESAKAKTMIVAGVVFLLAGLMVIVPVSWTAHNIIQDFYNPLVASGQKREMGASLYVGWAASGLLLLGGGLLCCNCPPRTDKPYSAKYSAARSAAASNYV
# Method in brief: (§2)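 Microscale thermophoresis on a Monolith instrument. AF647-labelled test NP was held at 70 nM against titrated human claudin-3 (0.4–14000 nM), claudin-4 (0.8–28000 nM) or claudin-9 (0.6–20000 nM). Buffer was 10 mM Tris-HCl pH 8.0, 100 mM NaCl, 4% glycerol and 0.1% n-undecyl-β-D-maltopyranoside. As a non-specific control, detergent was titrated 10 mM–0.7 μM against 1 μM AF647-labelled control NP.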
# human claudin-9 = target: T3, human claudin-9 (Homo sapiens, UniProt O95484); assay: Microscale thermophoresis; type: binding; settings: MST; buffer with 0.1% n-Undecyl-β-D-Maltopyranoside; 23°C; C1C2-NP fixed at 70 nM, claudin-9 0.6-20000 nM
# T3 sequence (O95484 1-217): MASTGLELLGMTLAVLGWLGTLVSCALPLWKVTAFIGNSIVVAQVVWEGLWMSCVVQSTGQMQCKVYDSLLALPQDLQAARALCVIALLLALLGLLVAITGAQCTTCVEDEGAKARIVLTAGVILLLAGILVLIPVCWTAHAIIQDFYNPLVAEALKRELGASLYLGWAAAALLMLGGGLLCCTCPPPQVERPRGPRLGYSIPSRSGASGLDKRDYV
# Method in brief: as §2
# human claudin-3 = target: T4, human claudin-3 (Homo sapiens, UniProt O15551); assay: Microscale thermophoresis; type: binding; settings: MST; claudin-3 0.4-14000 nM; C1C2-NP fixed at 70 nM; buffer with 0.1% n-Undecyl-β-D-Maltopyranoside; 23°C
# T4 sequence (O15551 1-220): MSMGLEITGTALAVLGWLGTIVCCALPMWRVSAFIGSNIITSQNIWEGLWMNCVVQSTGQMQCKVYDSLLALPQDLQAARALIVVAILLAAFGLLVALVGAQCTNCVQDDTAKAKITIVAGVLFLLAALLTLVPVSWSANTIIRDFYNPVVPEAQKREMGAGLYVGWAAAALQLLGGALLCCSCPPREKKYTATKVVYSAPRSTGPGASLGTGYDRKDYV
# Method in brief: as §2
# [5] = target: T5, claudin-1 on brain endothelial cells (Mus musculus, UniProt O88551); type: in vivo; settings: corpus callosum and hippocampus, confocal, ~2 hrs post-injection
# T5 sequence (O88551 1-211): T1 sequence (O88551 1-211)
# Method in brief: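 Male and female C57BL/6J mice, 2 and 12 months old, received 100 μL of 0.5 mM test NP by tail vein, then a 100 μL PBS flush. About 2 h after injection they were perfused with 4% PFA and brains fixed 24 h. Sections were blocked 1 h at RT, stained overnight at 4 °C with rat anti-CD31 (1:250) and rabbit anti-claudin-1 (1:100), then AF488/AF555 secondaries (1:250, 2 h, RT) and DAPI. Confocal imaging used a 40x objective; colocalization was quantified with JACoP on ≥3 random fields per region per mouse.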
# [6] = target: T6, human claudin-1 expressed in bEnd.3 cells (Homo sapiens, UniProt O95832); type: cell-based; settings: plasmid transfection; NP incubation 4 hrs; fluorescence
# T6 sequence (O95832 1-211): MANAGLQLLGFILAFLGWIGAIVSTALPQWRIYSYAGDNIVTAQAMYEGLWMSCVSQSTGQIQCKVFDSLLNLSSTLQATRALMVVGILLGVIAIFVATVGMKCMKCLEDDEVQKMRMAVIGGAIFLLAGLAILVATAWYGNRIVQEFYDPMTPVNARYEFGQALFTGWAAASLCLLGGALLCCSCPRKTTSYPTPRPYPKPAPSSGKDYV
# Method in brief: as §1
# [7] = target: C1C2-NP (C1C2 peptide conjugated to PEG diacid coated Gd nanoparticles, AF647 labeled); assay: MST
compound,measurement,setting,value
CNC[C@H](O)[C@@H](O)[C@H](O)[C@H](O)CO.CNC[C@H](O)[C@@H](O)[C@H](O)[C@H](O)CO.O=C([O-])CN(CCN(CC(=O)[O-])CC(=O)O)CCN(CC(=O)O)C(COCc1ccccc1)C(=O)[O-].[Gd+3] (centres unmarked) [MultiHance],"K^trans, hippocampus",[1],~ 0.001 min^−1
GSQIYMICNQFYTPGGTG [Ocldn207-NP],Zeta Potential,[2],3.65±0.19 mV
same,Hydrodynamic size,Dynamic light scattering,14.23±0.11 nm
QEFYDPLTPINARYE [Cldn146-NP],Zeta Potential,[2],1.62±0.13 mV
same,Hydrodynamic size,Dynamic light scattering,13.94±0.08 nm
SCVSQSTGQIQCKVFDSLLNLNSTLQAT [Cldn53-NP],Zeta Potential,[2],2.24±0.18 mV
same,Hydrodynamic size,Dynamic light scattering,13.8±0.11 nm
SSVSQSTGQIQSKVDSLLNLNSTQATR [C1C2-NP],Zeta Potential,[2],7.81±0.38 mV
same,Hydrodynamic size,Dynamic light scattering,14.5±0.13 nm
same,NP binding to ethanol-exposed bEnd.3 cells,"[3]; ethanol (50mM) induced claudin-1, NP incubation 4 hrs",much higher binding
same,NP binding to control bEnd.3 cells,"[3]; normal culture, low claudin-1 expression, AF-647 modified NPs",no binding
same,accumulation in the kidney,"[4]; 1 hr post-injection of 100 μL of 0.5 mM NPs, versus control NPs",increased
same,"accumulation in kidneys, 12-month-old compared to 2-month-old mice","[4]; 1 hr post-injection, three mice per age",higher
same,binding to human claudin-4 (in words),human claudin-4,quite weak
same,binding to human claudin-9 (in words),human claudin-9,quite weak
same,binding to human claudin-3 (in words),human claudin-3,does not show any binding
same,"colocalization of claudin-1, CD31 and nanoparticles in brain",[5]; 2-month-old mice,not observed
same,"colocalization of claudin-1, CD31 and nanoparticles in brain",[5]; 12-month-old mice,colocalization
same,NP binding to bEnd.3 cells transfected to express human claudin-1,[6],High NP binding
recombinant human claudin-1 (from UniProt O95832 1-211) (natural protein),Kd,[7],21 µM
